Reference: ChEMBL document CHEMBL4334458, “Design, synthesis and antibacterial evaluation of novel 15-membered 11a-azahomoclarithromycin derivatives with the 1, 2, 3-triazole side chain” (Eur J Med Chem, 2019)
≈ marks a conversion by molar mass, not a printed value.

Experiments:
Assay type in all cases: functional
Streptococcus pneumoniae [1] = test: Antibacterial activity against erythromycin-resistant Streptococcus pneumoniae AB11 expressing the ermB and mefA incubated for 24 hrs by broth dilution method
Staphylococcus aureus [2] = test: Ratio of MIC for CAM to MIC for test compound for antibacterial activity against methicillin-resistant Staphylococcus aureus ATCC 43300 incubated for 24 hrs by broth dilution method
Outline: (§1)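 Ratio of clarithromycin MIC to compound MIC. Both MICs come from CLSI broth microdilution in cation-adjusted Mueller-Hinton broth with 2-fold dilutions, log-phase inoculum and 24 h at 37 °C, read by turbidity as the last clear well.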

Staphylococcus aureus [3] = test: Antibacterial activity against erythromycin-susceptible Staphylococcus aureus ATCC 25923 incubated for 24 hrs by broth dilution method; conditions: ATCC 25923, 24 h
Outline: (§2)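 CLSI broth microdilution in cation-adjusted Mueller-Hinton broth. Twofold dilutions spanned 0.25–128 or 0.5–256 µg/mL, with CAM and AZM as controls. Log-phase bacteria were added and incubated 24 h at 37 °C. MIC was read by turbidity as the concentration of the last clear well.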

Streptococcus pneumoniae [4] = test: Antibacterial activity against erythromycin-resistant Streptococcus pneumoniae B1 expressing the ermB incubated for 24 hrs by broth dilution method
Streptococcus pyogenes [5] = test: Antibacterial activity against erythromycin-resistant Streptococcus pyogenes 2 clinical isolate incubated for 24 hrs by broth dilution method
Pseudomonas aeruginosa = test: Antibacterial activity against penicillin-susceptible Pseudomonas aeruginosa ATCC 27853 incubated for 24 hrs by broth dilution method; conditions: ATCC 27853, 24 h; outline: as §2
Streptococcus pyogenes [6] = test: Antibacterial activity against erythromycin-susceptible Streptococcus pyogenes 1 clinical isolate incubated for 24 hrs by broth dilution method; outline: as §2
Streptococcus pyogenes [7] = test: Ratio of MIC for CAM to MIC for test compound for antibacterial activity against erythromycin-resistant Streptococcus pyogenes 2 clinical isolate incubated for 24 hrs by broth dilution method; outline: as §1
Streptococcus pneumoniae [8] = test: Ratio of MBC to MIC for erythromycin-resistant Streptococcus pneumoniae AB11 expressing the ermB and mefA
Staphylococcus aureus [9] = test: Antibacterial activity against penicillin-resistant Staphylococcus aureus ATCC 31007 incubated for 24 hrs by broth dilution method; conditions: ATCC 31007, 24 h
Streptococcus pneumoniae [10] = test: Ratio of MIC for CAM to MIC for test compound for antibacterial activity against erythromycin-resistant Streptococcus pneumoniae AB11 expressing the ermB and mefA incubated for 24 hrs by broth dilution method; outline: as §1
Bacillus subtilis = test: Antibacterial activity against penicillin-susceptible Bacillus subtilis ATCC 9372 incubated for 24 hrs by broth dilution method; conditions: ATCC 9372, 24 h; outline: as §2
Streptococcus pneumoniae [11] = test: Bactericidal activity against erythromycin-resistant Streptococcus pneumoniae AB11 expressing the ermB and mefA incubated for 24 hrs followed by re-plating on tryptic soy agar plates for 24 hrs by broth microdilution assay
Outline: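 Follows the 24 h, 37 °C CAMH broth microdilution MIC plate; contents of clear wells plated onto tryptic soy agar and incubated 24 h at 37 °C; MBC taken as the lowest concentration giving no colonies.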

Escherichia coli = test: Antibacterial activity against penicillin-susceptible Escherichia coli ATCC 25922 incubated for 24 hrs by broth dilution method; conditions: ATCC 25922, 24 h; outline: as §2
Staphylococcus aureus [12] = test: Ratio of MIC for CAM to MIC for test compound for antibacterial activity against penicillin-resistant Staphylococcus aureus ATCC 31007 incubated for 24 hrs by broth dilution method; outline: as §1
Streptococcus pneumoniae [13] = test: Ratio of MIC for CAM to MIC for test compound for antibacterial activity against erythromycin-resistant Streptococcus pneumoniae B1 expressing the ermB incubated for 24 hrs by broth dilution method; outline: as §1
Staphylococcus aureus [14] = test: Antibacterial activity against methicillin-resistant Staphylococcus aureus ATCC 43300 incubated for 24 hrs by broth dilution method; conditions: ATCC 43300, 24 h

SMILES | MIC (Streptococcus pneumoniae [1]) | Ratio (Staphylococcus aureus [2]) | MIC (Staphylococcus aureus [3]) | MIC (Streptococcus pneumoniae [4]) | MIC (Streptococcus pyogenes [5]) | MIC (Pseudomonas aeruginosa) | MIC (Streptococcus pyogenes [6]) | Ratio (Streptococcus pyogenes [7]) | Ratio (Streptococcus pneumoniae [8]) | MIC (Staphylococcus aureus [9]) | Ratio (Streptococcus pneumoniae [10]) | MIC (Bacillus subtilis) | MBC (Streptococcus pneumoniae [11]) | MIC (Escherichia coli) | Ratio (Staphylococcus aureus [12]) | Ratio (Streptococcus pneumoniae [13]) | MIC (Staphylococcus aureus [14])
CCCc1ccc(-n2cc(COC[C@@H]3CN(C)C[C@@H](C)[C@@H](O)[C@H](C)C[C@@](C)(OC)[C@H](O[C@@H]4O[C@H](C)C[C@H](N(C)C)[C@H]4O)[C@@H](C)[C@H](O[C@H]4C[C@@](C)(OC)[C@@H](O)[C@H](C)O4)[C@@H](C)C(=O)O3)nn2)cc1 | 8 µg/mL (≈ 8.56 µM) | 8 - 16 | 4 µg/mL (≈ 4.28 µM) | 16 µg/mL (≈ 17.1 µM) | 32 µg/mL (≈ 34.3 µM) | > 128 µg/mL | 4 µg/mL (≈ 4.28 µM) | 8 - 16 | 8 | 32 µg/mL (≈ 34.3 µM) | 8 - 16 | 1 µg/mL (≈ 1.07 µM) | 64 µg/mL (≈ 68.5 µM) | 64 µg/mL (≈ 68.5 µM) | 8 - 16 | 8 - 16 | 16 µg/mL (≈ 17.1 µM)
COc1cccc(-n2cc(COC[C@@H]3CN(C)C[C@@H](C)[C@@H](O)[C@H](C)C[C@@](C)(OC)[C@H](O[C@@H]4O[C@H](C)C[C@H](N(C)C)[C@H]4O)[C@@H](C)[C@H](O[C@H]4C[C@@](C)(OC)[C@@H](O)[C@H](C)O4)[C@@H](C)C(=O)O3)nn2)c1 | 64 µg/mL (≈ 69.4 µM) |  | 2 µg/mL (≈ 2.17 µM) | 128 µg/mL (≈ 139 µM) | 64 µg/mL (≈ 69.4 µM) | 128 µg/mL (≈ 139 µM) | 2 µg/mL (≈ 2.17 µM) |  |  | 256 µg/mL (≈ 278 µM) |  | 2 µg/mL (≈ 2.17 µM) |  | 128 µg/mL (≈ 139 µM) |  |  | 256 µg/mL (≈ 278 µM)
CC[C@H]1OC(=O)[C@H](C)[C@@H](O[C@H]2C[C@@](C)(OC)[C@@H](O)[C@H](C)O2)[C@H](C)[C@@H](O[C@@H]2O[C@H](C)C[C@H](N(C)C)[C@H]2O)[C@](C)(O)C[C@@H](C)CN(C)[C@H](C)[C@@H](O)[C@]1(C)O [AZITHROMYCIN] | 256 µg/mL (≈ 342 µM) |  | ≤ 0.25 µg/mL | > 256 µg/mL | 256 µg/mL (≈ 342 µM) | 16 µg/mL (≈ 21.4 µM) | ≤ 0.03 µg/mL |  |  | > 256 µg/mL |  | ≤ 0.25 µg/mL |  | 64 µg/mL (≈ 85.4 µM) |  |  | > 256 µg/mL
CO[C@]1(C)C[C@@H](C)[C@H](O)[C@H](C)CN(C)C[C@@H](Cn2cc(-c3ccccc3)nn2)OC(=O)[C@H](C)[C@@H](O[C@H]2C[C@@](C)(OC)[C@@H](O)[C@H](C)O2)[C@H](C)[C@H]1O[C@@H]1O[C@H](C)C[C@H](N(C)C)[C@H]1O | 64 µg/mL (≈ 74.2 µM) |  | 0.5 µg/mL (≈ 0.58 µM) | 64 µg/mL (≈ 74.2 µM) | 64 µg/mL (≈ 74.2 µM) | 64 µg/mL (≈ 74.2 µM) | 0.5 µg/mL (≈ 0.58 µM) |  |  | 128 µg/mL (≈ 148 µM) |  | 1 µg/mL (≈ 1.16 µM) |  | 64 µg/mL (≈ 74.2 µM) |  |  | 256 µg/mL (≈ 297 µM)
CCCCc1ccc(-c2cn(C[C@H]3COC(=O)[C@H](C)[C@@H](O[C@H]4C[C@@](C)(OC)[C@@H](O)[C@H](C)O4)[C@H](C)[C@@H](O[C@@H]4O[C@H](C)C[C@H](N(C)C)[C@H]4O)[C@](C)(OC)C[C@@H](C)[C@H](O)[C@H](C)CN3C)nn2)cc1 | 16 µg/mL (≈ 17.4 µM) |  | 16 µg/mL (≈ 17.4 µM) | > 256 µg/mL | 16 µg/mL (≈ 17.4 µM) | > 128 µg/mL | 4 µg/mL (≈ 4.36 µM) | 8 - 16 |  | 16 µg/mL (≈ 17.4 µM) | 8 - 16 | 8 µg/mL (≈ 8.71 µM) |  | > 128 µg/mL | 8 - 16 |  | > 256 µg/mL
COc1ccc(-n2cc(COC[C@H]3CN(C)C[C@@H](C)[C@@H](O)[C@H](C)C[C@@](C)(OC)[C@H](O[C@@H]4O[C@H](C)C[C@H](N(C)C)[C@H]4O)[C@@H](C)[C@H](O[C@H]4C[C@@](C)(OC)[C@@H](O)[C@H](C)O4)[C@@H](C)C(=O)O3)nn2)cc1 | 64 µg/mL (≈ 69.4 µM) |  | 1 µg/mL (≈ 1.08 µM) | > 256 µg/mL | 128 µg/mL (≈ 139 µM) | 16 µg/mL (≈ 17.4 µM) | 0.25 µg/mL (≈ 0.271 µM) |  |  | > 256 µg/mL |  | 0.5 µg/mL (≈ 0.542 µM) |  | 64 µg/mL (≈ 69.4 µM) |  |  | > 256 µg/mL
CO[C@]1(C)C[C@@H](C)[C@H](O)[C@H](C)CN(C)C[C@@H](Cn2cc(-c3ccc(Cl)cc3)nn2)OC(=O)[C@H](C)[C@@H](O[C@H]2C[C@@](C)(OC)[C@@H](O)[C@H](C)O2)[C@H](C)[C@H]1O[C@@H]1O[C@H](C)C[C@H](N(C)C)[C@H]1O | 64 µg/mL (≈ 71.4 µM) |  | 8 µg/mL (≈ 8.92 µM) | 64 µg/mL (≈ 71.4 µM) | 32 µg/mL (≈ 35.7 µM) | > 128 µg/mL | 2 µg/mL (≈ 2.23 µM) |  |  | 64 µg/mL (≈ 71.4 µM) |  | 16 µg/mL (≈ 17.8 µM) |  | 128 µg/mL (≈ 143 µM) |  |  | 64 µg/mL (≈ 71.4 µM)
